Assay results published in ChEMBL document CHEMBL1148385, “Synthesis and opioid activity of side-chain-to-side-chain cyclic dynorphin A-(1-11) amide analogues cyclized between positions 2 and 5. 1. Substitutions in position 3” (J Med Chem, 2004).
Where a SMILES comes first, the peptide text is derived from it.

How the values were obtained:
[1] = target: T1, Kappa-type opioid receptor (Rattus norvegicus, UniProt P34975); assay: Binding affinity towards Opioid receptor kappa 1 expressed in CHO cells was determined by using [3H]diprenorphine as radioligand; type: cell-based
How it was run: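 Competition binding at room temperature on CHO cells stably expressing cloned rat κ (radioligand [³H]diprenorphine, KD 0.45 nM), rat μ ([³H]DAMGO, KD 0.49 nM) or mouse δ ([³H]DPDPE, KD 1.76 nM) receptors. Peptidase inhibitors (10 μM bestatin, 30 μM captopril, 50 μM L-leucyl-L-leucine) and 3 mM Mg²⁺ present. Nonspecific binding defined with 10 μM Dyn A-(1–13)NH₂, DAMGO or DPDPE respectively. Logistic fit for IC50; Ki via Cheng–Prusoff; mean ± SEM, ≥3 assays.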

[2] = target: T1, Kappa-type opioid receptor; assay: Inhibition of forskolin-stimulated adenylyl cyclase activity by compound in CHO cells expressing Opioid receptor kappa 1; type: functional, cell-based
How it was run: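 CHO cells stably expressing cloned rat κ receptor were incubated 40 min at 37 °C with 50 μM forskolin and various peptide concentrations. RO20-1724 (50 μM) and peptidase inhibitors (bestatin, captopril, L-leucyl-L-leucine) were present. [³H]cAMP was counted, with [¹⁴C]cAMP added for recovery correction and counts corrected for crossover. Mean ± SEM of 2–3 separate assays.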

Mu-type opioid receptor = Mu-type opioid receptor (Rattus norvegicus, UniProt P33535); assay: Binding affinity towards Opioid receptor mu 1 expressed in CHO cells was determined by using[3H]DAMGO as radioligand; type: cell-based
[3] = target: Delta-type opioid receptor (Mus musculus, UniProt P32300); assay: Binding affinity towards opioid receptor delta 1 expressed in CHO cells was determined by using [3H]DPDPE as radioligand; type: cell-based
Delta-type opioid receptor, sequence (P32300 whole entry): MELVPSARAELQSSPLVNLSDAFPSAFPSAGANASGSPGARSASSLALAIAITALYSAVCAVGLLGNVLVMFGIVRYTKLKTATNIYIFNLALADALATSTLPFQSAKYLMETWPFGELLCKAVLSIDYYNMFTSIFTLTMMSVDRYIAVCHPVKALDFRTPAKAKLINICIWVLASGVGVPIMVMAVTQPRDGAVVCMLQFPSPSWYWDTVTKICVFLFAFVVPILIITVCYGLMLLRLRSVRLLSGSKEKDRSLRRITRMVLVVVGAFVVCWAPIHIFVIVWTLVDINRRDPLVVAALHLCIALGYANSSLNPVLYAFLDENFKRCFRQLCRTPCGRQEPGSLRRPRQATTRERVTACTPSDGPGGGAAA

T1 sequence (P34975 whole entry): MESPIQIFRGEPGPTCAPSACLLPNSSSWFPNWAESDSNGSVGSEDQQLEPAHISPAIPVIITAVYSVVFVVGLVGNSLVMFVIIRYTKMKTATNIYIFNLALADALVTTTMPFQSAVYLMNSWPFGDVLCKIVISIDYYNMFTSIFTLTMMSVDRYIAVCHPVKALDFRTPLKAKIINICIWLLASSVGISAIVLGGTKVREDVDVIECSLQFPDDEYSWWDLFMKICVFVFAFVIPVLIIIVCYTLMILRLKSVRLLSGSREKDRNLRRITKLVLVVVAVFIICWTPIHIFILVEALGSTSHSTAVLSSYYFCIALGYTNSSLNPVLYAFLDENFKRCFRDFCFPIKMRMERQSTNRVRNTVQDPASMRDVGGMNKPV
Mu-type opioid receptor, sequence (P33535 whole entry): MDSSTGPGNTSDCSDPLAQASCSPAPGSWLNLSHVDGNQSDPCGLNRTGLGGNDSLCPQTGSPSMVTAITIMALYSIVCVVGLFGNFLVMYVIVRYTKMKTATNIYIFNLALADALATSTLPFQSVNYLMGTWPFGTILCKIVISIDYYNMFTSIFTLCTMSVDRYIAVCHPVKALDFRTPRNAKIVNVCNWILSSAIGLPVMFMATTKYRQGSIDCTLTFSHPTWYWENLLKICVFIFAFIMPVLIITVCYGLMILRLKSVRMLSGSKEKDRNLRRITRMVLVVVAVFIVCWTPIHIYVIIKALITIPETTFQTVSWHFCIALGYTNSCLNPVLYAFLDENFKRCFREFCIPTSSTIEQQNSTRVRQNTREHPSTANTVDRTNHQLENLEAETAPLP

Row | SMILES | Ki [1] [nM] | EC50 [2] [nM] | Ki (Mu-type opioid receptor) [nM] | Ki [3] [nM]
1 | CC[C@H](C)[C@H](NC(=O)[C@H](CCCN=C(N)N)NC(=O)[C@H](CCCN=C(N)N)NC(=O)[C@H](CC(C)C)NC(=O)[C@H](Cc1ccccc1)NC(=O)CNC(=O)CNC(=O)[C@@H](N)Cc1ccc(O)cc1)C(=O)N[C@@H](CCCN=C(N)N)C(=O)N1CCC[C@H]1C(=O)N[C@@H](CCCCN)C(N)=O | 0.14 |  |  | 
2 | CC[C@H](C)[C@H](NC(=O)[C@H](CCCN=C(N)N)NC(=O)[C@H](CCCN=C(N)N)NC(=O)[C@@H]1CNC(=O)C[C@@H](NC(=O)[C@@H](N)Cc2ccc(O)cc2)C(=O)N[C@@H](C)C(=O)N[C@@H](Cc2ccccc2)C(=O)N1)C(=O)N[C@@H](CCCN=C(N)N)C(=O)N1CCC[C@H]1C(=O)N[C@@H](CCCCN)C(N)=O | 1.1 | 0.65 | 2.52 | 30.8
3 | CC[C@H](C)[C@H](NC(=O)[C@H](CCCNC(=N)N)NC(=O)[C@H](CCCNC(=N)N)NC(=O)[C@H](CC(C)C)NC(=O)[C@H](Cc1ccccc1)NC(=O)[C@H](C)NC(=O)CNC(=O)[C@@H](N)Cc1ccc(O)cc1)C(=O)N[C@@H](CCCNC(=N)N)C(=O)N1CCC[C@H]1C(=O)N[C@@H](CCCCN)C(N)=O | 0.26 |  | 16.4 | 
4 | CC[C@H](C)[C@H](NC(=O)[C@H](CCCN=C(N)N)NC(=O)[C@H](CCCN=C(N)N)NC(=O)[C@@H]1CNC(=O)C[C@@H](NC(=O)[C@@H](N)Cc2ccc(O)cc2)C(=O)N[C@H](Cc2c[nH]c3ccccc23)C(=O)N[C@@H](Cc2ccccc2)C(=O)N1)C(=O)N[C@@H](CCCN=C(N)N)C(=O)N1CCC[C@H]1C(=O)N[C@@H](CCCCN)C(N)=O | 2.25 | 12 | 7.27 | 949
5 | CC[C@H](C)[C@H](NC(=O)[C@H](CCCN=C(N)N)NC(=O)[C@H](CCCN=C(N)N)NC(=O)[C@H](CN)NC(=O)[C@H](Cc1ccccc1)NC(=O)[C@H](Cc1c[nH]c2ccccc12)NC(=O)[C@@H](CC(=O)O)NC(=O)[C@@H](N)Cc1ccc(O)cc1)C(=O)N[C@@H](CCCN=C(N)N)C(=O)N1CCC[C@H]1C(=O)N[C@@H](CCCCN)C(N)=O | 1.34 |  | 3.41 | 927
6 | CC[C@H](C)[C@H](NC(=O)[C@H](CCCN=C(N)N)NC(=O)[C@H](CCCN=C(N)N)NC(=O)[C@H](CN)NC(=O)[C@H](Cc1ccccc1)NC(=O)[C@@H](C)NC(=O)[C@@H](CC(=O)O)NC(=O)[C@@H](N)Cc1ccc(O)cc1)C(=O)N[C@@H](CCCN=C(N)N)C(=O)N1CCC[C@H]1C(=O)N[C@@H](CCCCN)C(N)=O | 6.12 |  | 4.21 | 959
7 | CC[C@H](C)[C@H](NC(=O)[C@H](CCCN=C(N)N)NC(=O)[C@H](CCCN=C(N)N)NC(=O)[C@@H]1CNC(=O)C[C@@H](NC(=O)[C@@H](N)Cc2ccc(O)cc2)C(=O)NCC(=O)N[C@@H](Cc2ccccc2)C(=O)N1)C(=O)N[C@@H](CCCN=C(N)N)C(=O)N1CCC[C@H]1C(=O)N[C@@H](CCCCN)C(N)=O | 0.46 | 0.39 | 0.52 | 5.1
8 | CC[C@H](C)[C@H](NC(=O)[C@H](CCCN=C(N)N)NC(=O)[C@H](CCCN=C(N)N)NC(=O)[C@H](CC(C)C)NC(=O)[C@H](Cc1ccccc1)NC(=O)[C@H](Cc1c[nH]c2ccccc12)NC(=O)CNC(=O)[C@@H](N)Cc1ccc(O)cc1)C(=O)N[C@@H](CCCN=C(N)N)C(=O)N1CCC[C@H]1C(=O)N[C@@H](CCCCN)C(N)=O | 1.56 |  | 42.7 | 168
9 | CC[C@H](C)[C@H](NC(=O)[C@H](CCCN=C(N)N)NC(=O)[C@H](CCCN=C(N)N)NC(=O)[C@H](CN)NC(=O)[C@H](Cc1ccccc1)NC(=O)CNC(=O)[C@@H](CC(=O)O)NC(=O)[C@@H](N)Cc1ccc(O)cc1)C(=O)N[C@@H](CCCN=C(N)N)C(=O)N1CCC[C@H]1C(=O)N[C@@H](CCCCN)C(N)=O | 1.59 |  | 0.22 | 11.6
10 | CC[C@H](C)[C@H](NC(=O)[C@H](CCCNC(=N)N)NC(=O)[C@H](CCCNC(=N)N)NC(=O)[C@@H]1CNC(=O)C[C@@H](NC(=O)[C@@H](N)Cc2ccc(O)cc2)C(=O)N[C@@H](Cc2c[nH]c3ccccc23)C(=O)N[C@@H](Cc2ccccc2)C(=O)N1)C(=O)N[C@@H](CCCNC(=N)N)C(=O)N1CCC[C@H]1C(=O)N[C@@H](CCCCN)C(N)=O | 1.33 | 4.19 | 2.09 | 7070
11 | CC[C@H](C)[C@H](NC(=O)[C@H](CCCN=C(N)N)NC(=O)[C@H](CCCN=C(N)N)NC(=O)[C@H](CC(C)C)NC(=O)[C@H](Cc1ccccc1)NC(=O)CNC(=O)CNC(=O)[C@@H](N)Cc1ccc(O)cc1)C(=O)N[C@@H](CCCN=C(N)N)C(=O)N1CCC[C@H]1C(=O)N[C@@H](CCCCN)C(=O)N[C@@H](CC(C)C)C(=O)N[C@@H](CCCCN)C(N)=O | 0.39 |  | 1.88 | 6.07
12 | CC[C@H](C)[C@H](NC(=O)[C@H](CCCNC(=N)N)NC(=O)[C@H](CCCNC(=N)N)NC(=O)[C@H](CC(C)C)NC(=O)[C@H](Cc1ccccc1)NC(=O)[C@@H](C)NC(=O)CNC(=O)[C@@H](N)Cc1ccc(O)cc1)C(=O)N[C@@H](CCCNC(=N)N)C(=O)N1CCC[C@H]1C(=O)N[C@@H](CCCCN)C(N)=O | 0.34 |  | 19.8 | 
13 | CC[C@H](C)[C@H](NC(=O)[C@H](CCCN=C(N)N)NC(=O)[C@H](CCCN=C(N)N)NC(=O)[C@H](CN)NC(=O)[C@H](Cc1ccccc1)NC(=O)[C@@H](Cc1c[nH]c2ccccc12)NC(=O)[C@@H](CC(=O)O)NC(=O)[C@@H](N)Cc1ccc(O)cc1)C(=O)N[C@@H](CCCN=C(N)N)C(=O)N1CCC[C@H]1C(=O)N[C@@H](CCCCN)C(N)=O | 1.26 |  | 4.57 | 813
14 | CC[C@H](C)[C@H](NC(=O)[C@H](CCCNC(=N)N)NC(=O)[C@H](CCCNC(=N)N)NC(=O)[C@@H]1CNC(=O)C[C@@H](NC(=O)[C@@H](N)Cc2ccc(O)cc2)C(=O)N2CCC[C@H]2C(=O)N[C@@H](Cc2ccccc2)C(=O)N1)C(=O)N[C@@H](CCCNC(=N)N)C(=O)N1CCC[C@H]1C(=O)N[C@@H](CCCCN)C(N)=O | 9.03 | 153 | 125 | > 10000
15 | CC[C@H](C)[C@H](NC(=O)[C@H](CCCN=C(N)N)NC(=O)[C@H](CCCN=C(N)N)NC(=O)[C@H](CN)NC(=O)[C@H](Cc1ccccc1)NC(=O)CNC(=O)[C@@H](CC(=O)O)NC(=O)[C@@H](N)Cc1ccc(O)cc1)C(=O)N[C@@H](CCCN=C(N)N)C(=O)N1CCC[C@H]1C(=O)N[C@@H](CCCCN)C(=O)N[C@@H](CC(C)C)C(=O)N[C@@H](CCCCN)C(N)=O | 0.2 |  | 0.26 | 3.9
16 | CC[C@H](C)[C@H](NC(=O)[C@H](CCCNC(=N)N)NC(=O)[C@H](CCCNC(=N)N)NC(=O)[C@@H]1CNC(=O)C[C@@H](NC(=O)[C@@H](N)Cc2ccc(O)cc2)C(=O)N[C@H](C)C(=O)N[C@@H](Cc2ccccc2)C(=O)N1)C(=O)N[C@@H](CCCNC(=N)N)C(=O)N1CCC[C@H]1C(=O)N[C@@H](CCCCN)C(N)=O | 0.21 | 0.54 | 3.89 | 139
17 | CC[C@H](C)[C@H](NC(=O)[C@H](CCCN=C(N)N)NC(=O)[C@H](CCCN=C(N)N)NC(=O)[C@H](CN)NC(=O)[C@H](Cc1ccccc1)NC(=O)[C@H](C)NC(=O)[C@@H](CC(=O)O)NC(=O)[C@@H](N)Cc1ccc(O)cc1)C(=O)N[C@@H](CCCN=C(N)N)C(=O)N1CCC[C@H]1C(=O)N[C@@H](CCCCN)C(N)=O | 0.86 |  | 2.02 | 55.1
18 | CC[C@H](C)[C@H](NC(=O)[C@H](CCCNC(=N)N)NC(=O)[C@H](CCCNC(=N)N)NC(=O)[C@H](CC(C)C)NC(=O)[C@H](Cc1ccccc1)NC(=O)[C@@H](Cc1c[nH]c2ccccc12)NC(=O)CNC(=O)[C@@H](N)Cc1ccc(O)cc1)C(=O)N[C@@H](CCCNC(=N)N)C(=O)N1CCC[C@H]1C(=O)N[C@@H](CCCCN)C(N)=O | 5.41 |  | 45.9 | 1080
19 | CC[C@H](C)[C@H](NC(=O)[C@H](CCCN=C(N)N)NC(=O)[C@H](CCCN=C(N)N)NC(=O)[C@@H]1CNC(=O)C[C@@H](NC(=O)[C@@H](N)Cc2ccc(O)cc2)C(=O)NCC(=O)N[C@@H](Cc2ccccc2)C(=O)N1)C(=O)N[C@@H](CCCN=C(N)N)C(=O)N1CCC[C@H]1C(=O)N[C@@H](CCCCN)C(=O)N[C@@H](CC(C)C)C(=O)N[C@@H](CCCCN)C(N)=O (HELM PEPTIDE1{Y.[dD].G.F.[O=C([C@H](CN[*:3])N[*:1])[*:2]].R.R.I.R.P.K.L.K.[am]}$PEPTIDE1,PEPTIDE1,2:R3-5:R3$$$V2.0) | 0.16 |  | 1.17 | 3.31
